≈ marks a conversion by molar mass, not a printed value. Calls of active or inactive are those of the source. No cut-off for these calls is given here.
Experiments:
[1] = tested on: HT-29; test: Cytotoxicity against human HT-29 cells assessed as reduction in cell growth incubated for 72 hrs; format: functional, cell-based; settings: HT-29, 72 h
Procedure, shortened: (§1)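 Cells grown in RPMI 1640 with 10% FBS, penicillin and streptomycin at 37 °C, 5% CO2. Log-phase cells trypsinized, washed twice, seeded at about 5,000 per well and left overnight. Compounds in DMSO added for 72 h at 37 °C. Viability read by MTS-type absorbance assay (CellTiter 96 AQueous One). IC50 in μM relative to DMSO control. Vinblastine as positive control.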

[2] = tested on: MDA-MB-435; test: Cytotoxicity against human MDA-MB-435 cells assessed as reduction in cell growth incubated for 72 hrs; format: functional, cell-based; settings: MDA-MB-435, 72 h; procedure, shortened: as §1
[3] = tested on: Escherichia coli; test: Antimicrobial activity against Escherichia coli incubated for 4 days by broth microdilution method; format: functional
Procedure, shortened: (§2)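 Broth microdilution in 1/10-strength BHIB+S; 2-fold compound dilution series inoculated with cell suspension. Incubated 4 days; growth scored visually by turbidity. MIC taken as lowest concentration with no turbidity relative to negative control. Each compound run in triplicate.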

[4] = tested on: Staphylococcus aureus; test: Antimicrobial activity against Staphylococcus aureus incubated for 4 days by broth microdilution method; format: functional; procedure, shortened: as §2
[5] = tested on: Aspergillus niger; test: Antimicrobial activity against Aspergillus niger incubated for 4 days by broth microdilution method; format: functional; procedure, shortened: as §2
[6] = tested on: Candida albicans; test: Antimicrobial activity against Candida albicans incubated for 4 days by broth microdilution method; format: functional; procedure, shortened: as §2
[7] = tested on: Mycolicibacterium smegmatis; test: Antimicrobial activity against Mycobacterium smegmatis incubated for 4 days by broth microdilution method; format: functional; procedure, shortened: as §2

SMILES: COc1cc(O)c2c(c1O)OC[C@@H](Cc1ccc(O)cc1)C2=O
- IC50 [1]: > 20 µM
- IC50 [2]: > 20 µM
- MIC [3]: inactive
- MIC [4]: inactive
- MIC [5]: inactive
- MIC [6]: inactive
- MIC [7]: inactive

SMILES: COc1c(O)cc(O)c2c1OC/C(=C\c1ccc(O)cc1)C2=O
- IC50 [1]: > 20 µM
- IC50 [2]: > 20 µM
- MIC ([3]; 96 h): > 48 µg/mL
- MIC ([4]; 96 h): > 48 µg/mL
- MIC ([5]; 96 h): > 48 µg/mL
- MIC ([6]; 96 h): > 48 µg/mL
- MIC ([7]; 96 h): 24 µg/mL (≈ 76.4 µM)

SMILES: COc1cc(/C=C/C(=O)NCCc2ccc(O)cc2)ccc1O [N-TRANS-FERULOYL TYRAMINE]
- IC50 [1]: > 20 µM
- IC50 [2]: > 20 µM
- MIC [3]: inactive
- MIC [4]: inactive
- MIC [5]: inactive
- MIC [6]: inactive
- MIC [7]: inactive

SMILES: O=C1/C(=C/c2ccc(O)cc2)COc2cc(O)cc(O)c21
- IC50 [1]: > 20 µM
- IC50 [2]: > 20 µM
- MIC [3]: inactive
- MIC [4]: inactive
- MIC [5]: inactive
- MIC [6]: inactive
- MIC [7]: inactive

SMILES: COc1cc(O)c2c(c1OC)OC[C@@H](Cc1ccc(O)c(O)c1)C2=O
- IC50 [1]: > 20 µM
- IC50 [2]: > 20 µM
- MIC [3]: inactive
- MIC [4]: inactive
- MIC [5]: inactive
- MIC [6]: inactive
- MIC [7]: inactive

SMILES: CN[C@H](CC(C)C)C(=O)N[C@H]1C(=O)N[C@@H](CC(N)=O)C(=O)N[C@H]2C(=O)N[C@H]3C(=O)N[C@H](C(=O)N[C@H](C(=O)O)c4cc(O)cc(O)c4-c4cc3ccc4O)[C@H](O)c3ccc(c(Cl)c3)Oc3cc2cc(c3O[C@@H]2O[C@H](CO)[C@@H](O)[C@H](O)[C@H]2O[C@H]2C[C@](C)(N)[C@H](O)[C@H](C)O2)Oc2ccc(cc2Cl)[C@H]1O [VANCOMYCIN]
- MIC ([4]; 96 h): 0.25 µg/mL (≈ 0.173 µM)

SMILES: COc1ccc(C[C@@H]2COc3cc(O)cc(O)c3C2=O)cc1O
- IC50 [1]: > 20 µM
- IC50 [2]: 1 µM
- MIC ([3]; 96 h): > 138 µg/mL
- MIC ([4]; 96 h): > 138 µg/mL
- MIC ([5]; 96 h): > 138 µg/mL
- MIC ([6]; 96 h): > 138 µg/mL
- MIC ([7]; 96 h): 17 µg/mL (≈ 53.7 µM)

SMILES: O=C1c2c(O)cc(O)cc2OC[C@H]1Cc1ccc(O)cc1
- IC50 [1]: > 20 µM
- IC50 [2]: > 20 µM
- MIC ([3]; 96 h): > 125 µg/mL
- MIC ([4]; 96 h): > 125 µg/mL
- MIC ([5]; 96 h): > 125 µg/mL
- MIC ([6]; 96 h): > 125 µg/mL
- MIC ([7]; 96 h): 63 µg/mL (≈ 220 µM)

SMILES: COc1cc(O)c2c(c1OC)OC/C(=C\c1ccc(O)cc1)C2=O
- IC50 [1]: > 20 µM
- IC50 [2]: 13.2 µM
- MIC [3]: inactive
- MIC [4]: inactive
- MIC [5]: inactive
- MIC [6]: inactive
- MIC [7]: inactive

SMILES: COc1cc(O)c2c(c1OC)OC[C@@H](Cc1ccc(O)cc1)C2=O
- IC50 [1]: > 20 µM
- IC50 [2]: > 20 µM
- MIC [3]: inactive
- MIC [4]: inactive
- MIC [5]: inactive
- MIC [6]: inactive
- MIC [7]: inactive

SMILES: COc1ccc(C[C@@H]2COc3c(OC)c(OC)cc(O)c3C2=O)cc1O
- IC50 [1]: 17.3 µM
- IC50 [2]: 1.1 µM
- MIC [3]: inactive
- MIC [4]: inactive
- MIC [5]: inactive
- MIC [6]: inactive
- MIC [7]: inactive

SMILES: C[C@@H]1[C@H](O)[C@@H](C)/C=C/C=C/C=C/C=C/C=C/C=C/C=C/[C@H](O[C@@H]2O[C@H](C)[C@@H](O)[C@H](N)[C@@H]2O)C[C@@H]2O[C@](O)(C[C@@H](O)C[C@@H](O)[C@H](O)CC[C@@H](O)C[C@@H](O)CC(=O)O[C@H]1C)C[C@H](O)[C@H]2C(=O)O [AMPHOTERICIN B]
- MIC ([5]; 96 h): 31 µg/mL (≈ 33.5 µM)
- MIC ([6]; 96 h): 16 µg/mL (≈ 17.3 µM)

SMILES: COc1cc(O)c2c(c1OC)OC/C(=C\c1ccc(O)c(O)c1)C2=O
- IC50 [1]: > 20 µM
- IC50 [2]: 4.6 µM
- MIC ([3]; 96 h): > 93 µg/mL
- MIC ([4]; 96 h): 93 µg/mL (≈ 270 µM)
- MIC ([5]; 96 h): > 93 µg/mL
- MIC ([6]; 96 h): > 93 µg/mL
- MIC ([7]; 96 h): 47 µg/mL (≈ 137 µM)

SMILES: COc1cc(O)c2c(c1)OC[C@@](O)(Cc1ccc(O)cc1)C2=O
- IC50 [1]: > 20 µM
- IC50 [2]: > 20 µM
- MIC [3]: inactive
- MIC [4]: inactive
- MIC [5]: inactive
- MIC [6]: inactive
- MIC [7]: inactive

SMILES: CC[C@]1(O)C[C@@H]2CN(CCc3c([nH]c4ccccc34)[C@@](C(=O)OC)(c3cc4c(cc3OC)N(C)[C@H]3[C@@](O)(C(=O)OC)[C@H](OC(C)=O)[C@]5(CC)C=CCN6CC[C@]43[C@@H]65)C2)C1 [VINBLASTINE]
- IC50 [1]: 0.0045 µM
- IC50 [2]: 0.0005 µM

SMILES: COc1cc(O)c2c(c1OC)OCCC2=O
- IC50 [1]: > 20 µM
- IC50 [2]: > 20 µM
- MIC [3]: inactive
- MIC [4]: inactive
- MIC [5]: inactive
- MIC [6]: inactive
- MIC [7]: inactive

SMILES: CS/C=C/C(=O)OC[C@H](O)c1ccccc1
- IC50 [1]: > 20 µM
- IC50 [2]: > 20 µM
- MIC [3]: inactive
- MIC [4]: inactive
- MIC [5]: inactive
- MIC [6]: inactive
- MIC [7]: inactive

SMILES: CC1(C)S[C@@H]2[C@H](NC(=O)[C@H](N)c3ccccc3)C(=O)N2[C@H]1C(=O)O [AMPICILLIN]
- MIC ([3]; 96 h): 8 µg/mL (≈ 22.9 µM)

SMILES: COc1cc2c(c(O)c1O)C(=O)[C@H](Cc1ccc(O)cc1)CO2
- IC50 [1]: > 20 µM
- IC50 [2]: > 20 µM
- MIC [3]: inactive
- MIC [4]: inactive
- MIC [5]: inactive
- MIC [6]: inactive
- MIC [7]: inactive

SMILES: COc1cc2c(cc1O)C[C@]21COc2cc(O)cc(O)c2C1=O
- IC50 [1]: > 20 µM
- IC50 [2]: > 20 µM
- MIC [3]: inactive
- MIC [4]: inactive
- MIC [5]: inactive
- MIC [6]: inactive
- MIC [7]: inactive

SMILES: COc1c(O)c(O)c2c(c1OC)OC[C@@H](Cc1ccc(O)cc1)C2=O
- IC50 [1]: > 20 µM
- IC50 [2]: > 20 µM
- MIC [3]: inactive
- MIC [4]: inactive
- MIC [5]: inactive
- MIC [6]: inactive
- MIC [7]: inactive

SMILES: O=C1c2c(O)cc(O)cc2OC[C@H]1Cc1ccc(O)c(O)c1
- IC50 [1]: > 20 µM
- IC50 [2]: > 20 µM
- MIC [3]: inactive
- MIC [4]: inactive
- MIC [5]: inactive
- MIC [6]: inactive
- MIC [7]: inactive

SMILES: O=C(O)c1cn(C2CC2)c2cc(N3CCNCC3)c(F)cc2c1=O [CIPROFLOXACIN]
- MIC ([7]; 96 h): 2 µg/mL (≈ 6.04 µM)

— ChEMBL document CHEMBL3593169, “Cytotoxic Homoisoflavones from the Bulbs of Bellevalia eigii” (J Nat Prod, 2015)
